Assay results: ChEMBL document CHEMBL4513216, “Probing the Open Global Health Chemical Diversity Library for Multistage-Active Starting Points for Next-Generation Antimalarials” (ACS Infect Dis, 2020)

Assay: Toxicity liver stage against HepG2, at 10uM
Format: cell-based
Set-up: test concentration 10 uM, cell line HepG2-A16-CD81EGFP
Details: human, HepG2-A16-CD81EGFP cells; read-out: INHIBITION
In short: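 Uninfected HepG2-A16-CD81EGFP cells, 3 × 10^3 per well, 1536-well, plated on prespotted compound at 10 μM final, parasite-free screening media added to match infected plates; puromycin 10 μM positive, DMSO 0.5% negative; run in parallel with 48 h PbLuc assay at 37 °C, 5% CO2; viability by CellTiter-Glo luminescence, normalized to controls.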

Compound	cytotoxicity at 10 µM [%]
COc1cc2c(cc1CN1CCCCC1CN1CCOCC1)CCC2 (stereo unspecified)	-4.57
CC(Nc1cccc2c1OCCO2)C(=O)Nc1ccc(Cl)cc1 (stereo unspecified)	2.84
CN(C)c1ccc(C(=O)N2CCN(C(=O)N3CCCCC3)CC2)nn1	-9.14
CC(C)n1[nH]c(=O)c2c1NC(=O)CC2c1cccc2cccnc12 (stereo unspecified)	2.83
COCCN(c1cc(C)nc2nc(C(F)(F)F)nn12)C1CCCC1	-0.0692
O=C(c1coc(COc2cccc3cnccc23)n1)N1CCSCC1	-77.9
CCCc1cc(C(=O)N2CC(c3ccncc3)C2)ccn1	2.36
c1ccc(Cc2nnc(CN3CCn4c(nnc4C4CC4)C3)o2)cc1	-0.192
Cc1cc(CNC(=O)NCc2cccs2)ccc1S(C)(=O)=O	-6.97
CC(C)CCn1cc(C(C(=O)O)N2CCCN(C3CCCC3)CC2)cn1 (stereo unspecified)	-5.84
O=C(NCCNC1CCCC1)c1cccs1	-0.579
Cc1nc(Nc2cnccn2)cc(C2CCN(c3ncccn3)C2)n1 (stereo unspecified)	-19.5
O=C1CC(NS(=O)(=O)c2ccc(Cl)cc2)CN1 (stereo unspecified)	6.66
CC(=O)c1ccc(F)cc1-c1cc(NCCO)nc2[nH]ccc12	-5.72
COCC1CC2(CCNCC2)CN1c1ncccn1 (stereo unspecified)	7.51
COc1ccc(CN2CC[C@H](NC(C)=O)[C@@H](O)CC2)c(F)c1	-11.1
COc1ccc2c(c1)CC(C(=O)N(C)CCCc1cnn(C)c1)CO2 (stereo unspecified)	-7.55
CCOc1cccc(C2CC(=O)NCc3nc(N(C)C)sc32)c1 (stereo unspecified)	-10.9
Cc1ccc2c(n1)N(CCn1cccn1)CCN(C1CCOCC1)C2	-2.83
CN1CCC(N(Cc2ccco2)S(=O)(=O)c2cc(Br)ccc2Br)CC1	-17.7
Cn1cccc1C(=O)N1CC2(CCN(C(=O)c3cccnc3)C2)C1	-98.4
Cc1ccc(OCCN2CCN(Cc3cnn(CCO)c3)CC2)cc1	-2.4
CNC(=O)c1nc2c(s1)CCN(C(=O)c1ccc(OC)cc1)CC2	0.428

Compound	cytotoxicity at 10 µM [%]
Cc1ccc(C(=O)Nc2ccc(N3CCC(O)CC3)c(C#N)c2)s1	-5.71
O=C(c1ccco1)N1CCc2onc(Cn3cccn3)c2C1	-1.22
Cc1ccc(C(=O)NCCCNc2ccc(C(F)(F)F)cn2)cc1	-2.34
O=C(NCC(F)(F)F)c1ccc(-n2cncn2)nn1	-1.66
COc1cc2c(cc1CN1CCn3c(CO)nnc3C1)CCC2	-4.05
CCN(CC)C(=O)[C@@H]1C[C@@H](NC(=O)c2ccn(C(C)(C)C)c2)CN1C	-4.12
CN1CCOC(c2cncc(CCC(=O)N(C)C)n2)C1 (stereo unspecified)	0.55
O=C(NCCN1CCOCC1)NCC(O)c1cccc(F)c1 (stereo unspecified)	-9.24
CCC(NC(=O)NCc1nncn1CC)c1ccc(OC)cc1 (stereo unspecified)	1.97
CN(C)C(CNC(=O)NCc1cc[nH]n1)c1ccco1 (stereo unspecified)	-5.47
CN(C)C(=O)C1CCN(C2CCN(CC3CCC3)CC2)CC1	2.82
CCc1ccsc1C(=O)N(C)CCc1ccncc1	-0.386
CN1CC(=O)N(c2cnn(C)c2)CC12CCN(Cc1ccccc1)C2 (stereo unspecified)	-7.24
CCOC(=O)NCCNC(=O)c1cc(Br)cn1C(C)C	9.08
Cc1noc(C)c1CC(=O)NCC1(O)CCCN(c2ccccn2)C1 (stereo unspecified)	-2.03
NC(=O)COc1cccc(CN2CCc3cncnc3C2)c1	-12.9
Cc1nc(NC(=O)C(C)n2ncc(Br)c2C)sc1C (stereo unspecified)	10.3
CCOC(=O)NC(=O)CSC(C)c1ccccc1F (stereo unspecified)	-15.1
CCn1nc(C)c2nc(C(C)C)nc(N(C)Cc3ccco3)c21	15.6
CO[C@H]1CN(c2ccccc2)S(=O)(=O)[C@@]12CCN(Cc1ccccc1)C2	-4.86
Cc1cnn(CCNCC(O)COc2cccc(C(F)(F)F)c2)c1 (stereo unspecified)	-21.7
CN(C)CC1CN(C(=O)CCc2ccccc2)Cc2nccn2C1 (stereo unspecified)	-121
CN(C)CCN1C(=O)CCC12CCCN(C(=O)N(C)C)CC2 (stereo unspecified)	4.56
